Compound activity deposited in PubChem BioAssay by Johns Hopkins Ion Channel Center.
Shown are actives, neighbours in structure and some others; about 3.7% of the full set was active somewhere.
KCNK9 inh: human KCNK9 channel inhibition; B-score at 10 µM; 310,000 compounds, 1.2% hits; HEK293 KCNK9, FluxOR thallium flux fluorescence; stronger effect = lower value;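 active = ratio B-score over 3 SD below the library mean, with starting fluorescence within 5 SD of its mean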;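 also: negative B-score means less thallium flux so channel inhibition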
KCNQ1 block: human KCNQ1 channel inhibition; CHO-K1 KCNQ1, FluxOR thallium flux fluorescence; stronger effect = higher value; B-score at 10 µM; 310,000 compounds, 1.3% hits;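 active = compounds whose thallium flux B-score, printed positive for inhibition, exceeds three library SD while starting fluorescence stays within three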;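 also: channel opened by potassium depolarization with thallium stimulus after 20 min compound exposure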
Target sequence (P51787 whole entry, looked up): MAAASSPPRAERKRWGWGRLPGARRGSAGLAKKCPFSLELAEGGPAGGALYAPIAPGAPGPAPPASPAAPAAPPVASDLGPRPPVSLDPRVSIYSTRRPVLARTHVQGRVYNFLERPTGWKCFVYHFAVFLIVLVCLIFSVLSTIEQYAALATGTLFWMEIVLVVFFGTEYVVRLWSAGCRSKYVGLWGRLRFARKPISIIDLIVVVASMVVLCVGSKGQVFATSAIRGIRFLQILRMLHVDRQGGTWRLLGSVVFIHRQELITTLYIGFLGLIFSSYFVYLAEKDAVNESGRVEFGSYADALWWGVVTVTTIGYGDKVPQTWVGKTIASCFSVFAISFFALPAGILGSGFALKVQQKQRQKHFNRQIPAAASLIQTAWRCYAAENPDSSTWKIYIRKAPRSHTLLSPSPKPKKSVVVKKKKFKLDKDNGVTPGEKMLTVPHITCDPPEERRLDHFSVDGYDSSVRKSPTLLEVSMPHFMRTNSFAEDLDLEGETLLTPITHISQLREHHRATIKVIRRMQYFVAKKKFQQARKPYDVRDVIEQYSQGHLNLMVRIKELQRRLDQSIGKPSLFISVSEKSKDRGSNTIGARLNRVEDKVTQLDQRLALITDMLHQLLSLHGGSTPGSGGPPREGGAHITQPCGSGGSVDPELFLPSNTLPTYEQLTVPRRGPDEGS
hERG protect: shields human hERG channel from block by proarrhythmic agents. CHO-hERG, FluxOR thallium flux, dofetilide IC70 present. AID 1511. Q12809. 310,000 compounds, 0.51% hits. activation (rescue from dofetilide block), less the hit threshold, % at 10 µM;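 active = activation above the mean of controls blocked by dofetilide plus 5 SD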;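 also: thallium influx through hERG after potassium depolarization seen as dye fluorescence rise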
Kir21 inh: Kir2.1 (mouse) channel inhibition; P35561; HEK293-Kir2.1, FluxOR thallium flux fluorescence; stronger effect = lower value; B-score at 10 µM; 310,000 compounds, 0.85% hits; AID 1672;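 active = fluorescence ratio B-score at or below minus 3 SD of library scores, with starting-brightness B-score within 2 SD, cut at about -4.2 in these data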;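 also: channel flux triggered by added potassium and thallium sulfate stimulus; B-score of peak minus minimum fluorescence over baseline after thallium stimulus; more negative B-score means stronger Kir2.1 block with less thallium influx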
KCNQ1 act: potentiators or activators of human KCNQ1 potassium channel; P51787; CHO-K1 KCNQ1, thallium flux FluxOR fluorescence; stronger effect = higher value; B-score at 10 µM; 310,000 compounds, 0.35% hits; AID 2648;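 active = fluorescence ratio B-score, a plate-corrected score, at least three library SD, with initial intensity B-score within 5 SD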
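System: Stable KCNQ1 CHO-K1 line | Incubation: 90 min dye loading and 20 min compound exposure, both at room temperature | Measure: Ratio B score | Medium: Assay buffer for compound exposure, DMSO matched across wells | Compound dosing: Single-concentration screen | Probe or stimulus: K+/Tl+ depolarizing stimulus | Measured by: Kinetic FluxOR fluorescence, 10 s baseline plus 110 s post-stimulus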
KCNK3 inh: human KCNK3 channel inhibition, primary screen; 340,000 compounds, 0.84% hits; O14649; B-score at 10 µM; CHO-KCNK3 thallium flux, FluxOR fluorescence; stronger effect = lower value;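 active = B-score under library mean minus 4 SD, starting fluorescence ratio at most library mean plus 5 SD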;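 also: more negative B-score means stronger inhibition of thallium flux through KCNK3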
Starred values were filed as active, the others as inactive; i = inactive; x = not tested or not shown.

SMILES	KCNK9 inh	KCNQ1 block	hERG protect	Kir21 inh	KCNQ1 act	KCNK3 inh
O=C1CC(O)(C(F)(F)F)Oc2c1ccc1ccccc21 (configuration not stated)	i	i	6.8*	0.51	8*	i
COc1ccc(Cl)cc1NS(=O)(=O)c1ccc(OC)c(OC)c1	i	i	-17	-8.2*	i	i
CCOc1ccc(/C=C2/SC(=O)NC2=S)cc1	i	i	37*	2.3	112*	i
Cc1cc(=O)n2nc(N3CCCC3C(=O)Nc3ccc(C(C)C)cc3)sc2n1 (configuration not stated)	i	i	-9	-1.6	i	i
O=C(NC(=S)N1CCN(c2ccc(O)cc2)CC1)c1cccs1	i	i	-10	-1.2	i	i
c1ccc(CN(Cc2ccco2)C(c2ccncc2)c2nnnn2C2CCCC2)cc1 (configuration not stated)	i	i	-4	0.55	i	i
CCC(=O)c1cn([C@H](CCC(OC)OC)CC(=O)OC(C)(C)C)cc1CC	i	i	-9	-0.46	i	i
COC(=O)c1ccc(CO/N=C/c2ccc(OC)cc2OC)cc1	i	i	-6	-1.1	i	i
CC(C)c1ccc(N=C2N=C(N)c3ccccc32)cc1	i	i	-10	-4.5*	i	i
O=C(NNC(=S)Nc1ccc(Cl)cc1)c1ccccc1OC(F)F	i	8*	-11	0.03	i	i
CCOc1ccc(N=Nc2ccc(O)c3ncccc23)cc1	i	i	11*	1.7	i	i
CS(=O)(=O)N(CC(=O)N1CCc2ccccc2C1)c1cccc(F)c1	i	i	11*	-4.2*	i	i
Cc1cccc2c(C(=O)O)cc(-c3cccnc3)nc12	i	i	-5	-2.9	i	i
CCCn1nc(C(=O)Nc2ccc3c(c2)OCO3)c2ccccc2c1=O	x	x	x	x	x	i
COc1ccc(NC2CCCN(C(=O)CCc3cn[nH]c3)C2)cc1 (configuration not stated)	i	i	-7	-0.18	i	i
CC(C)C(NC(=O)CSCc1ccc([N+](=O)[O-])cc1)C(C)C	i	i	-9	-4.5*	i	i
Cc1cc(C)nc(/N=C(\N)Nc2ccc(OCCC(C)C)cc2)n1	i	i	-12	-3.2	i	i
COc1ccc(S(=O)(=O)Nc2cc(C)ccc2OC)cc1C	i	i	-2	-7*	i	i
CN(c1ccccc1)S(=O)(=O)c1cccc(NC(=O)COc2cccc([N+](=O)[O-])c2)c1	x	x	x	x	x	-9.9*
CCOc1ccc(Br)cc1S(=O)(=O)Nc1cccc(S(=O)(=O)N2CCOCC2)c1	x	x	x	x	x	i
Cc1ccc2nc(SCCCCOc3ccccc3)[nH]c2c1	i	i	-2	-0.15	i	-9.9*
CCOC(=O)CCN(C(=S)Nc1ccccc1)C1CCCCC1	x	x	x	x	x	i
O=[N+]([O-])c1cc(Br)c(O)c(/C=N/Nc2nnnn2-c2cccc3ccccc23)c1	i	7*	-36	-1.7	i	i
COc1cc(/C=C(\C#N)C(=O)c2c(C)[nH]c3ccccc23)cc(OC)c1OC	i	i	-16	0.88	i	i
Cc1sc2nc(CN3CCN(c4ccc(O)cc4)CC3)[nH]c(=O)c2c1C	i	i	-4	-0.11	i	i
COc1ccc2nc(N3C(=O)/C(=C/c4ccccc4)NC3=S)sc2c1	i	i	63*	0.8	62*	i
CCCc1ccc(Oc2c(-c3ccc(O)c(C)c3O)n[nH]c2C)cc1	i	i	-17	-1.5	i	i
COc1ccc(Nc2nc(NCc3ccco3)nc(N)c2[N+](=O)[O-])cc1	-7.8*	i	-10	0.03	i	i
